Results filed as inconclusive are left out. Activity calls are given as the source filed them.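 The calls were made as follows, unless noted: active = RAM network inhibition above 8.4% in each of two replicates, 3 SD over the compound average; inconclusive = above 8.4% inhibition in only one replicate; inactive = 8.4% inhibition or less in each replicate.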
How the values were obtained:
[1] = S. cerevisiae growth inhibition in permissive medium (OD615), pilot counter-assay for S. cerevisiae lifespan shortening project, permissive growth control (AID 705;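 active = growth inhibition above 25% in both replicates, a cutoff set 3 SD above the mean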); conditions: OD615, 24 h, at 10 µM, stronger effect = higher value
Outline: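 System: Engineered DeaD yeast | Buffer or medium: SC raffinose/galactose permissive medium | Incubation: Cells pre-grown 4 h, then 24 h compound exposure, 30 °C humidified | Measured by: Absorbance (optical density) at 615 nm | Read-out: Reduction in yeast growth (OD615)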

[2] = S. cerevisiae growth inhibition in restrictive medium, OD615, pilot screen, restrictive growth control, yeast lifespan reduction project (AID 706;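 active = growth inhibition above a set limit, 3 SD over mean compound inhibition, in both replicates, cut at about 43% in these data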;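 also: modified DeaD lifespan yeast strain shifted to restrictive glucose medium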); conditions: OD615, 48 h, at 10 µM, stronger effect = higher value
Outline: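 Material: modified S. cerevisiae; Medium: glucose-based CSMM-D restrictive medium; Compound dosing: one concentration, 10 µM final, 0.25% DMSO; Incubation: 48 h compound exposure at 30 °C; Measured by: OD615.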

[3] = viability of HCT116 without oncogenic beta-catenin – human colon tumor cells, pilot screen (AID 823;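 active = cell viability at or below a set limit in both duplicate runs, the limit being the all-compound median minus 4 SD, cut at about 23% in these data, passing the limit was not always enough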;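 also: 0% = wells killed by 20 µM Hyamine and 100% = untreated DMSO cell wells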); conditions: HCT116 beta-catenin knockout viability, CellTiter-Glo, 60 h; at 10 µM; stronger effect = lower value
[4] = viability of PTEN-null HCT116 cells – cell-based, HCT116 clonal line, CellTiter-Glo, pilot screen (AID 824;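 active = viability at or below 27.92% in each of two runs, the all-compound median minus 4 SD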;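 also: 0% = 20 µM Hyamine control and 100% = vehicle cell control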); conditions: HCT116 PTEN-deleted viability, 60 h, at 10 µM, stronger effect = lower value
[5] = RAM pathway blockade in budding yeast – dse1pr::URA3 reporter, 5-FOA selection, pilot screen (AID 869;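 active = inhibition over a set limit, the all-compound mean plus 3 SD, in both replicate runs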;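 also: 0% = DMSO wells with no growth and 100% = 10 µM 1-NA-PP1 with full growth; RAM network block rescues cells from 5-FOA so hits raise OD615 growth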); conditions: S. cerevisiae dse1pr::URA3 5-FOA growth, OD615, 2 d; at 10 µM; stronger effect = higher value; strain carries analog-sensitive mutant Cbk1 kinase
[6] = RAM signaling pathway blockade in yeast – S. cerevisiae, Pdr1DBD-CYC8 efflux-inhibited sensitized strain, primary screen (AID 1298);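 also: 0% = DMSO untreated cells without growth and 100% = 10 µM 1-NA-PP1 full growth; higher means more yeast growth rescued from 5-FOA killing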; conditions: S. cerevisiae cbk1-as DSE1-URA3 strain, 5-FOA growth OD615, 2 d; at 50 µM; stronger effect = higher value
[7] = doxorubicin toxicity protection in MRP-1 cells – H69AR cells, CellTiter-Glo, duplicate, MRP-1 activator project, pilot screen (AID 807;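 active = viability increase at or above a cutoff of the median across tested compounds plus 3 SD, cut at about 8.5% in these data, passing the limit was not always enough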;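 also: compound pretreatment 18-22 h then 72 h combined with doxorubicin; 0% = doxorubicin alone and 100% = vehicle without doxorubicin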); conditions: H69AR viability with doxorubicin, CellTiter-Glo luminescence; at 10 µM; stronger effect = higher value

O=C(CSCc1ccc(Cl)cc1)NCC1CCCO1 (stereo not drawn)
inactive: growth inhibition [1] -7.79% | growth inhibition [2] -2.08% | viability [3] 102% | viability [4] 101% | inhibition [5] 1.34% | RAM network inhibition [6] 3.99%

Cc1cccc(C2CC(c3ccccc3)Nc3ncnn32)c1 (stereo not drawn)
inactive: growth inhibition [1] 3.16% | growth inhibition [2] 13.8% | viability [3] 91.9% | viability [4] 93.8% | inhibition [5] 1.7% | RAM network inhibition [6] 0.37%

CCOC(=O)/C=C1\SCC(=O)N1CCOc1cccc(Br)c1
inactive: growth inhibition [1] -18.6% | growth inhibition [2] -29.1% | viability [3] 85.5% | viability [4] 80.4% | inhibition [5] 2.75% | RAM network inhibition [6] 3.37%

CCCCc1ccc(-c2nc(-c3ccncc3)no2)cc1
inactive: growth inhibition [1] -16.1% | growth inhibition [2] -3.25% | viability [3] 65.8% | viability [4] 75.9% | inhibition [5] 3.17% | RAM network inhibition [6] 3.23%

Cc1noc(/C=C/N(C)C)c1S(=O)(=O)N1CCCC(C(=O)NC2CCCCC2C)C1 (stereo not drawn)
inactive: growth inhibition [1] -2.76% | growth inhibition [2] -6.36% | viability [3] 87.1% | viability [4] 83.2% | inhibition [5] 1.89% | RAM network inhibition [6] 7.7%

COc1ccccc1CNC(=O)CN1CCN(Cc2ccc(Cl)cc2)C1=O
inactive: growth inhibition [1] 7.3% | growth inhibition [2] 10.3% | viability [3] 98.3% | viability [4] 92.5% | inhibition [5] 1.5% | RAM network inhibition [6] 0.67%

CCOc1ccccc1N1CSC2=C(C#N)C(c3c(OC)ccc4ccccc34)CC(=O)N2C1 (stereo not drawn)
inactive: growth inhibition [1] 4.14% | viability increase [7] -6.32% | viability [3] 67.3% | viability [4] 65.5% | inhibition [5] 3.73% | RAM network inhibition [6] 3.99%

Brc1ccc(CSc2ncn[nH]2)cc1
inactive: growth inhibition [1] -0.435% | growth inhibition [2] 12.1% | viability [3] 95.3% | viability [4] 95.3% | inhibition [5] 0.94% | RAM network inhibition [6] 0.27%

Cc1ccc(Cl)cc1N1CCN(C(=O)c2cc3c(=O)n(C)c4ccccc4c3n2C)CC1
active: viability [3] 20.4% | viability [4] 23.5%
inactive: growth inhibition [1] -2.52% | growth inhibition [2] 9.03% | inhibition [5] 1.74% | RAM network inhibition [6] 2.44%

S=C(Nc1ccccn1)c1ccccn1
inactive: growth inhibition [1] 7.06% | viability increase [7] -8.21% | inhibition [5] 1.43% | RAM network inhibition [6] 3.64%
active: viability [3] 2.08% | viability [4] 0.72%

Cc1noc(/C=C/N(C)C)c1S(=O)(=O)N1CCCC(C(=O)Nc2ccc3c(c2)OCO3)C1 (stereo not drawn)
inactive: growth inhibition [1] -1.3% | growth inhibition [2] -0.88% | viability [3] 89.1% | viability [4] 89.7% | inhibition [5] 2.2% | RAM network inhibition [6] 7.17%

Fc1ccc(-c2nnc3ccc(N4CCc5ccccc5C4)nn23)cc1
active: viability [3] 2.21% | viability [4] 1.42%
inactive: growth inhibition [1] 14.2% | viability increase [7] -7.99% | inhibition [5] 2.02% | RAM network inhibition [6] 3.14%

O=C(CCc1ccccc1)Nc1nnc(-c2ccc3c(c2)CCCC3)o1
inactive: growth inhibition [1] -1.89% | growth inhibition [2] 11.3% | viability [3] 53.6% | viability [4] 72.1% | inhibition [5] 0.09% | RAM network inhibition [6] 5.06%

CN(C)S(=O)(=O)c1ccc(S(=O)(=O)N2CCN(CCC#N)CC2)cc1
inactive: growth inhibition [1] -0.96% | growth inhibition [2] 2.05% | viability [3] 102% | viability [4] 101% | inhibition [5] 0.005% | RAM network inhibition [6] -1.81%

Cc1noc(/C=C/N(C)C)c1S(=O)(=O)N1CCCC(C(=O)NCc2ccco2)C1 (stereo not drawn)
inactive: growth inhibition [1] 4.93% | growth inhibition [2] -2.94% | viability [3] 97.6% | viability [4] 92.1% | inhibition [5] 0.86% | RAM network inhibition [6] 4.7%

Cc1cccc(N(C)c2cc(C)nc3nc(C)nn23)c1
inactive: growth inhibition [1] -14.5% | growth inhibition [2] -6.39% | viability [3] 64.8% | viability [4] 53.3% | inhibition [5] 2.03% | RAM network inhibition [6] 5.5%

COc1cc(Cl)c(C)cc1NC(=O)CSc1nnc(-c2cccnc2)n1Cc1ccco1
inactive: growth inhibition [1] 4.79% | viability increase [7] -3.48% | viability [3] 84.8% | viability [4] 79.8% | inhibition [5] 0.775% | RAM network inhibition [6] 7.75%

Cn1c(=O)[nH]c(=O)c2c1nc(SCC(=O)Nc1ccccc1)n2Cc1ccccc1
inactive: growth inhibition [1] -4.58% | growth inhibition [2] 0.385% | viability [3] 92% | viability [4] 94.6% | inhibition [5] 0.935% | RAM network inhibition [6] 2.08%

O=C(CSc1nnc(Cn2c(=O)sc3ccccc32)n1CCc1ccccc1)N1CCCC1
inactive: growth inhibition [1] 2.63% | viability increase [7] -3.62% | viability [3] 97.9% | viability [4] 94.9% | inhibition [5] 2.82% | RAM network inhibition [6] 7.13%

Cn1c(CNc2ccccc2O)nc2ccccc21
inactive: growth inhibition [1] -5.35% | viability increase [7] -6.1% | viability [3] 68.8% | viability [4] 64% | inhibition [5] 0.42% | RAM network inhibition [6] -1.31%

COc1ccc(S(=O)(=O)N2CCN(c3ccc4nnc(-c5ccc(F)cc5)n4n3)CC2)cc1
inactive: growth inhibition [1] 16.1% | viability increase [7] -6.07% | viability [3] 46.4% | viability [4] 38.6% | inhibition [5] 1.78% | RAM network inhibition [6] 1.48%

Cc1cccc(N2CCN(C(=O)c3cc4c(=O)n(C)c5ccccc5c4n3C)CC2)c1C
inactive: growth inhibition [1] -7.02% | growth inhibition [2] -6.91% | viability [3] 61.1% | viability [4] 65.5% | inhibition [5] 3.12% | RAM network inhibition [6] 1.49%

CN(c1ccccc1)S(=O)(=O)c1ccc(C(=O)Nc2nccs2)cc1
inactive: growth inhibition [1] -17.4% | growth inhibition [2] -19.6% | viability [3] 84.8% | viability [4] 83.3% | inhibition [5] 3.73% | RAM network inhibition [6] 4.85%

CCc1ccc(C2CC(c3ccccc3C)n3nc(N)nc3N2)cc1 (stereo not drawn)
inactive: growth inhibition [1] 7.95% | growth inhibition [2] -3.1% | viability [3] 87.5% | viability [4] 79.6% | inhibition [5] 0.19% | RAM network inhibition [6] 6.27%

CCOc1ccc2nc3ccc4[nH]onc4c3c2c1
inactive: growth inhibition [1] 0.485% | growth inhibition [2] 1.57% | viability [3] 74.8% | viability [4] 66.5% | inhibition [5] 2.8% | RAM network inhibition [6] 6.1%

O=C(O)c1cccc(N2C(=O)C3CC=C(Cl)CC3C2=O)c1 (stereo not drawn)
inactive: growth inhibition [1] -4.4% | growth inhibition [2] -10.2% | viability [3] 95.6% | viability [4] 92.4% | inhibition [5] 1.16% | RAM network inhibition [6] 3.38%

Cc1ccc(-c2nn3c(C)nnc3s2)cc1NC(=O)c1ccc(Br)o1
inactive: growth inhibition [1] 4.25% | viability increase [7] -3.03% | viability [3] 105% | viability [4] 93% | inhibition [5] 3% | RAM network inhibition [6] 8.4%

CC(NC(=O)CN1CCN(Cc2ccc(Cl)cc2)C1=O)c1ccc2c(c1)OCCO2 (stereo not drawn)
inactive: growth inhibition [1] 2.64% | growth inhibition [2] -21.2% | viability [3] 84.1% | viability [4] 86.3% | inhibition [5] -0.3% | RAM network inhibition [6] 0.27%

Cc1ccc(N2C(=O)Nc3ccc(Br)cc3C2(O)C(=O)NCCCN(C)C)cc1C (stereo not drawn)
inactive: growth inhibition [1] -7.06% | growth inhibition [2] -9.65% | viability [3] 91.7% | viability [4] 98.7% | inhibition [5] 0.615% | RAM network inhibition [6] 3.58%

COc1ccc(NC(=O)CSc2nnc(Cn3c(=O)sc4ccccc43)n2C)c(OC)c1
inactive: growth inhibition [1] 2.11% | viability increase [7] -4.82% | viability [3] 101% | viability [4] 92.7% | inhibition [5] -0.285% | RAM network inhibition [6] 1.01%

Cn1c(C(=O)N2CCC(C(=O)N3CCN(Cc4ccc5c(c4)OCO5)CC3)CC2)cc2sccc21
inactive: growth inhibition [1] -9.98% | viability increase [7] -2.38% | viability [3] 70.9% | viability [4] 71.1% | inhibition [5] 1.03% | RAM network inhibition [6] 3.95%

O=C(O)c1cc2c(s1)-c1ccccc1OC2
inactive: growth inhibition [1] 6.14% | viability increase [7] -4.32% | viability [3] 96.9% | viability [4] 98.7% | inhibition [5] 0.165% | RAM network inhibition [6] -2.9%

N#Cc1nc(COc2cccc(Cl)c2)oc1N1CCCC1
inactive: growth inhibition [1] 4.94% | growth inhibition [2] 11.2% | viability [3] 82.7% | viability [4] 82.7% | inhibition [5] -0.7% | RAM network inhibition [6] 0.47%

O=C1C=C(O)CC(c2ccc(Cl)cc2)C1 (stereo not drawn)
inactive: growth inhibition [1] -2.77% | growth inhibition [2] 0.79% | viability [4] 103% | inhibition [5] -0.37% | RAM network inhibition [6] 8.23%

CCN1CCN(C(=O)C(NS(=O)(=O)c2ccc3nc(C)sc3c2)C(C)C)CC1 (stereo not drawn)
inactive: growth inhibition [1] -15.9% | viability increase [7] -0.67% | viability [3] 99.4% | viability [4] 95.2% | inhibition [5] 0.845% | RAM network inhibition [6] -0.04%

COc1ccccc1C1CC(c2ccc(Cl)cc2Cl)Nc2nc(N)nn21 (stereo not drawn)
inactive: growth inhibition [1] -5.97% | growth inhibition [2] 25.2% | viability [3] 86.1% | viability [4] 85% | inhibition [5] 1.62% | RAM network inhibition [6] 7.09%

Cc1cccc(-n2ncc3c(N4CC(C)CC(C)C4)ncnc32)c1 (stereo not drawn)
inactive: growth inhibition [1] -1.33% | growth inhibition [2] -3.92% | viability [3] 59.9% | viability [4] 78.1% | inhibition [5] 1.74% | RAM network inhibition [6] 6.19%

Cc1csc(NC(=O)CSc2nnc(Cc3cccn3C)n2CCc2ccccc2)n1
inactive: growth inhibition [1] 11% | viability increase [7] -3.58% | viability [3] 87.1% | viability [4] 82.6% | inhibition [5] 0.505% | RAM network inhibition [6] 9.43%

O=C(Nc1nc2c(s1)CCCC2)c1ccc2ncsc2c1
inactive: growth inhibition [1] 14.5% | viability increase [7] -2.76% | viability [3] 68.4% | viability [4] 76.7% | inhibition [5] -0.135% | RAM network inhibition [6] 0.27%
